Results pooled from the literature.
Protocols differ between the studies behind these lines.
Read-out: cell growth or viability

CC1CCC(C(C)C)C(OC2=C(Cl)C(=O)c3ccccc3C2=O)C1 (stereo not drawn) gave an IC50 of 4 µg/mL (SK-BR-3; MTT; 24 h).
The IC50 of O=[N+]([O-])c1ccc(NC(=S)N/N=C/c2cccc3cc4ccccc4nc23)cc1 is reported as > 50000 nM (SK-BR-3; MTT; 48 h).
C[C@H]1[C@H](C)CC[C@]2(C)CC[C@]3(C)C(=CC(=O)[C@@H]4[C@@]5(C)CC[C@@H](O)[C@](C)(C(=O)NCc6cn(-c7ccc(Cl)cc7)nn6)[C@@H]5CC[C@]43C)[C@H]12 has an IC50 of 191000 nM (HDF; MTT; 24 h).
With Cc1sc2c(c1C)C(c1ccc(Cl)cc1)=N[C@@H](CC(=O)NCCCCNC(=O)COc1cccc3c1C(=O)N(C1CCC(=O)NC1=O)C3=O)c1nnc(C)n1-2 (stereo partly drawn) the IC50 was > 10000 nM (SK-BR-3; CCK-8; 72 h).
The IC50 of CO[C@H]1[C@H](O[C@H]([C@H]2O[C@@H](n3ccc(=O)[nH]c3=O)[C@H](O)[C@@H]2O)[C@H](NCCCNC(=O)[C@@H](NC(=O)[C@@H](NC(=O)N[C@H](C(=O)O)C(C)C)[C@@H]2CCN=C(N)N2)[C@@H](OC(=O)CCCCCCCCCCCCN(O)C(=N)N)C(C)C)C(=O)O)O[C@H](CN)[C@H]1O is reported as 590 nM (SK-BR-3; WST-1).
The IC50 of COc1cc(C(=O)c2nc(-c3ccnc4[nH]ccc34)c[nH]2)cc(OC)c1OC is reported as 15.8 nM (M14; MTS; 72 h).
O=C1C[C@@H](c2ccccc2)Oc2cc(O)cc(O)c21 gave an IC50 of 103000 nM (Vero; MTT; 72 h).
NC1=NN(c2ccc([N+](=O)[O-])cc2[N+](=O)[O-])C(=O)C1N=Nc1ccccc1C(=O)O (stereo not drawn) gave an IC50 of 54400 nM (Vero; MTT; 72 h).
For O=C(NO)c1ccc(Cn2cnc3c(Nc4ccc(Cl)cc4)ncnc32)cc1, the IC50 was 630 nM (U-266; MTT; 72 h).
The IC50 of COc1cc(C(=O)c2nc(-c3cccc4[nH]ccc34)c[nH]2)cc2c1OCO2 is reported as 3.6 nM (M14; MTS; 72 h).
FC(F)(F)c1ccc(-c2cc(COc3cc(C(F)(F)F)nc4ccccc34)on2)cc1 has an IC50 of > 100000 nM (HL-60; MTS; 72 h).
The IC50 of COc1cc(C(=O)c2nc(-c3cccc4[nH]ccc34)c[nH]2)cc2c1OC=CO2 is reported as 7.3 nM (M14; MTS; 72 h).
C[C@H]1[C@H](C)CC[C@]2(C)CC[C@]3(C)C(=CC(=O)[C@@H]4[C@@]5(C)CC[C@@H](O)[C@](C)(C(=O)NCc6cn(-c7cccc(Br)c7)nn6)[C@@H]5CC[C@]43C)[C@H]12 has an IC50 of 121000 nM (HDF; MTT; 24 h).
COc1cc(C(=O)c2nc(-c3ccncc3)c[nH]2)cc(OC)c1OC has an IC50 of > 1000 nM (M14; MTS; 72 h).
O=c1cc(OCc2cc(-c3ccc(Cl)cc3Cl)no2)c2ccccc2o1 has an IC50 of > 100000 nM (HL-60; MTS; 72 h).
With COc1cc(C(=O)c2nc(-c3cccc4c3CC(=O)N4)c[nH]2)cc(OC)c1OC the IC50 was 9.5 nM (M14; MTS; 72 h).
The IC50 of Cc1noc(C)c1-c1cc(C(O)(c2ccccn2)c2ccccn2)c2nc(C3CC3)[nH]c2c1 is reported as 104 nM (MP41; ATP luminescence; 72 h).
For Nc1ccccc1NC(=O)c1ccc(Cn2cnc3c(Nc4ccc(Cl)cc4)ncnc32)cc1, the IC50 was 1110 nM (HL-60; MTT; 72 h).
For Clc1ccc(-c2cc(CNc3cccc4cccnc34)on2)c(Cl)c1, the IC50 was 67100 nM (HL-60; MTS; 72 h).
For CNC(=S)N/N=C/c1cccc2cc3ccccc3nc12, the IC50 was 41800 nM (SK-BR-3; MTT; 48 h).
With CC(=O)N1c2ccc(-c3ccc(C(=O)O)cc3)cc2[C@H](Nc2ccc(Cl)cc2)C[C@@H]1C the IC50 was 154 nM (MP41; ATP luminescence; 72 h).
With C[C@H]1[C@H](C)CC[C@]2(C)CC[C@]3(C)C(=CC(=O)[C@@H]4[C@@]5(C)CC[C@@H](O)[C@](C)(C(=O)NCc6cn(-c7ccc(Br)cc7)nn6)[C@@H]5CC[C@]43C)[C@H]12 the IC50 was 117000 nM (HDF; MTT; 24 h).
For C[C@H]1COCCN1c1nc(N2CCOC[C@@H]2C)c2ccc(-c3cccc(C(=O)NCCOCCOCCOCCONC(=O)c4ccc(F)c(F)c4Nc4ccc(I)cc4F)c3)nc2n1, the IC50 was 22800 nM (D54; WST-1; 72 h).
For COc1cccc(NC(=S)N/N=C/c2cccc3cc4ccccc4nc23)c1, the IC50 was > 50000 nM (SK-BR-3; MTT; 48 h).
CC(=O)O[C@H]1C(=O)[C@@]2(C)[C@H]([C@H](OC(=O)c3ccccc3)[C@]3(O)C[C@H](OC(=O)[C@H](O)[C@@H](NC(=O)c4ccccc4)c4ccccc4)C(C)=C1C3(C)C)[C@]1(OC(C)=O)CO[C@@H]1C[C@@H]2O has an IC50 of 0.2 nM (M14; MTS; 72 h).
COc1cccc2c1C(=O)c1c(O)c3c(c(O)c1C2=O)C[C@@](O)(C(=O)CO)C[C@@H]3O[C@H]1C[C@H](N)[C@H](O)[C@H](C)O1 gave an IC50 of 54.4 µg/mL (SK-BR-3; MTT; 24 h).
The IC50 of O=C(NO)c1ccc(Cn2cnc3c(Nc4ccc(Br)cc4F)ncnc32)cc1 is reported as 750 nM (U-266; MTT; 72 h).
COc1ccc(N(C)c2nc(C)nc3ccccc23)cc1OCCCC(=O)NO has an IC50 of 84.4 nM (MP41; ATP luminescence; 72 h).
For CC(C)CNC(=S)N/N=C/c1cccc2cc3ccccc3nc12, the IC50 was > 50000 nM (SK-BR-3; MTT; 48 h).
COc1ccc(-n2cc(CNC(=O)[C@@]3(C)[C@H](O)CC[C@@]4(C)[C@H]3CC[C@]3(C)[C@@H]4C(=O)C=C4[C@@H]5[C@@H](C)[C@H](C)CC[C@]5(C)CC[C@]43C)nn2)cc1 has an IC50 of 109000 nM (HDF; MTT; 24 h).
COc1cc([C@@H]2c3cc4c(cc3[C@H](O)[C@H]3COC(=O)[C@H]23)OCO4)cc(OC)c1OC has an IC50 of 6.49 nM (MP41; ATP luminescence; 72 h).
C/C(=N/NC(=O)c1cn(-c2ccccc2)nc1-c1ccc(Br)cc1)c1c(O)cc(C)oc1=O has an IC50 of 192000 nM (Vero; MTT; 48 h).
With FC(F)(F)c1cc(OCc2cc(-c3ccccn3)no2)c2ccccc2n1 the IC50 was > 100000 nM (HL-60; MTS; 72 h).
The IC50 of C/C(=N/NC(=O)c1cn(-c2ccccc2)nc1-c1ccc(F)cc1)c1c(O)cc(C)oc1=O is reported as 191000 nM (Vero; MTT; 48 h).
COc1cc(C(=O)c2nc(-c3ccsc3)c[nH]2)cc(OC)c1OC has an IC50 of 48.5 nM (M14; MTS; 72 h).
COc1ccc(-c2nc(N3CCOCC3)c3sc(CN(C)c4ncc(C(=O)NO)cn4)cc3n2)cn1 has an IC50 of 5.96 nM (MP41; ATP luminescence; 72 h).
For O=C(NO)c1ccc(Cn2cnc3c(Nc4cccc([N+](=O)[O-])c4)ncnc32)cc1, the IC50 was 310 nM (U-266; MTT; 72 h).
For Nc1ccn([C@@H]2O[C@H](CO)[C@@H](O)C2(F)F)c(=O)n1, the IC50 was 76.9 nM (MP41; ATP luminescence; 72 h).
The IC50 of O=c1cc(OCc2cc(-c3ccccn3)no2)c2ccccc2o1 is reported as > 100000 nM (HL-60; MTS; 72 h).
